Source: ChEMBL document CHEMBL1148130, “Derrisin, a new rotenoid from Derris malaccensis plain and anti-Helicobacter pylori activity of its related constituents” (2002)
Values after ≈ are worked out from the molar mass of the structure shown. Active and inactive are the calls of the source. The calls are words filed in the database; no cut-off is given here.

Legend:
Helicobacter pylori = experiment: Antibacterial activity against Helicobacter pylori 31A after 48 hrs by serial doubling dilution method; type: functional
In short: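 H. pylori strain 31 A (stomach ulcer isolate) in brain-heart infusion broth with 10% fetal bovine serum, grown in test tubes under 10% CO2, 5% O2 and 85% N2 at 37 °C. Serial doubling dilutions made in 10% aqueous DMSO and added as 10% of the medium, with 5% culture inoculum. Incubated 37 °C for 48 h. MIC taken as the lowest concentration with no visible growth.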

Bacillus subtilis = experiment: Antibacterial activity against Bacillus subtilis ATCC 6633 at 625 ug/mL after 24 hrs by conventional well agar method; type: functional, organism-based
Micrococcus luteus = experiment: Antibacterial activity against Micrococcus luteus ATCC 9341 at 625 ug/mL after 24 hrs by conventional well agar method; type: functional, organism-based
Bacteroides fragilis = experiment: Antibacterial activity against Bacteroides fragilis ATCC 25285 at 625 ug/mL after 24 hrs by conventional well agar method; type: functional, organism-based
Escherichia coli = experiment: Antibacterial activity against Escherichia coli ATCC 10536 at 625 ug/mL after 24 hrs by conventional well agar method; type: functional, organism-based
Pseudomonas aeruginosa = experiment: Antibacterial activity against Pseudomonas aeruginosa ATCC 9027 at 625 ug/mL after 24 hrs by conventional well agar method; type: functional, organism-based
Candida albicans = experiment: Antifungal activity against Candida albicans ATCC 10231 at 625 ug/mL after 24 hrs by conventional well agar method; type: functional, organism-based

| Compound | MIC (Helicobacter pylori) | Activity (Bacillus subtilis) | Activity (Micrococcus luteus) | Activity (Bacteroides fragilis) | Activity (Escherichia coli) | Activity (Pseudomonas aeruginosa) | Activity (Candida albicans) |
| --- | --- | --- | --- | --- | --- | --- | --- |
| COc1cc2c(cc1OC)[C@@H]1C(=O)c3ccc4occc4c3O[C@@H]1CO2 [ELLIPTONE] | 3 µg/mL (≈ 8.51 µM) | inactive | inactive | inactive | inactive | inactive | inactive |
| C=C(C)[C@H]1Cc2c(ccc3c(=O)c4c(oc23)COc2cc(OC)c(OC)cc2-4)O1 [DEHYDROROTENONE] | 9.8 µg/mL (≈ 25 µM) | inactive | inactive | inactive | inactive | inactive | inactive |
| COc1cc2c(cc1OC)[C@@H]1C(=O)c3ccc4c(c3O[C@@H]1CO2)[C@H](O)[C@@H](O)C(C)(C)O4 [DERRISIN] | 85 µg/mL (≈ 198 µM) | inactive | inactive | inactive | inactive | inactive | inactive |
| COc1cc2c(cc1OC)[C@@H]1C(=O)c3c(O)cc4c(c3O[C@@H]1CO2)C=CC(C)(C)O4 [TOXICAROL] | 0.3 µg/mL (≈ 0.731 µM) | inactive | inactive | inactive | inactive | inactive | inactive |
| COc1cc2c(cc1OC)[C@]1(O)C(=O)c3ccc4c(c3O[C@@H]1CO2)C=CC(C)(C)O4 [TEPHROSIN] | 0.3 µg/mL (≈ 0.731 µM) | inactive | inactive | inactive | inactive | inactive | inactive |
| C=C(C)[C@H]1Cc2c(ccc3c2O[C@@H]2COc4cc(OC)c(OC)cc4[C@@H]2C3=O)O1 [ROTENONE] | 1.3 µg/mL (≈ 3.3 µM) | inactive | inactive | inactive | inactive | inactive | inactive |
| COc1cc2c(cc1OC)-c1c(oc3c4c(ccc3c1=O)OC(C)(C)C=C4)CO2 [DEHYDRODEGUELIN] | 4 µg/mL (≈ 10.2 µM) | inactive | inactive | inactive | inactive | inactive | inactive |
| COc1cc2c(cc1OC)Oc1c(oc3c4c(ccc3c1=O)OC(C)(C)C=C4)CO2 | 4 µg/mL (≈ 9.79 µM) | inactive | inactive | inactive | inactive | inactive | inactive |
| COc1cc2c(cc1OC)[C@@H]1C(=O)c3ccc4c(c3O[C@@H]1CO2)C=CC(C)(C)O4 [DEGUELIN] | 0.6 µg/mL (≈ 1.52 µM) | inactive | inactive | inactive | inactive | inactive | inactive |
| CC[C@H]1OC(=O)[C@H](C)[C@@H](O[C@H]2C[C@@](C)(OC)[C@@H](O)[C@H](C)O2)[C@H](C)[C@@H](O[C@@H]2O[C@H](C)C[C@H](N(C)C)[C@H]2O)[C@](C)(OC)C[C@@H](C)C(=O)[C@H](C)[C@@H](O)[C@]1(C)O [CLARITHROMYCIN] | 0.05 µg/mL (≈ 0.0668 µM) | inactive | inactive | inactive | inactive | inactive | inactive |
| C=C(C)[C@H]1Cc2c(ccc3c2O[C@@H]2COc4cc(OC)c(OC)cc4[C@]2(O)C3=O)O1 [ROTENOLONE] | 1.3 µg/mL (≈ 3.17 µM) | inactive | inactive | inactive | inactive | inactive | inactive |
| COc1cc2c(cc1OC)[C@]1(O)C(=O)c3ccc4c(c3O[C@@H]1CO2)[C@H](O)[C@@H](O)C(C)(C)O4 | > 88 µg/mL | inactive | inactive | inactive | inactive | inactive | inactive |
